PglD inh = blocks C. jejuni PglD acetyltransferase activity. purified PglD enzyme, DTNB colorimetric CoA detection. inhibition, % at 12.5 µM. 0.098% of 360,000 active. AID 602405; in the data active = inhibition above about 16%, passing the limit was not always enough; inconclusive = no clear call, values can overlap the other calls
E-selectin induc = E-selectin induction on HUVECs | activation, % at 7.58 µM | P16581 | HUVEC E-selectin immunofluorescence imaging; normalized: neutral wells 0, TNF-alpha wells 100 | 0.37% of 260,000 active | AID 686992;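 active = mean E-selectin-positive cell signal at least 10% of the positive control, reached in at least 60% of replicates, without over 20% cell loss; inconclusive = no rule given, readout overlaps actives, possibly toxicity-flagged; inactive = the rest, including those meeting only one limit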
Target sequence (P16581 whole entry, looked up): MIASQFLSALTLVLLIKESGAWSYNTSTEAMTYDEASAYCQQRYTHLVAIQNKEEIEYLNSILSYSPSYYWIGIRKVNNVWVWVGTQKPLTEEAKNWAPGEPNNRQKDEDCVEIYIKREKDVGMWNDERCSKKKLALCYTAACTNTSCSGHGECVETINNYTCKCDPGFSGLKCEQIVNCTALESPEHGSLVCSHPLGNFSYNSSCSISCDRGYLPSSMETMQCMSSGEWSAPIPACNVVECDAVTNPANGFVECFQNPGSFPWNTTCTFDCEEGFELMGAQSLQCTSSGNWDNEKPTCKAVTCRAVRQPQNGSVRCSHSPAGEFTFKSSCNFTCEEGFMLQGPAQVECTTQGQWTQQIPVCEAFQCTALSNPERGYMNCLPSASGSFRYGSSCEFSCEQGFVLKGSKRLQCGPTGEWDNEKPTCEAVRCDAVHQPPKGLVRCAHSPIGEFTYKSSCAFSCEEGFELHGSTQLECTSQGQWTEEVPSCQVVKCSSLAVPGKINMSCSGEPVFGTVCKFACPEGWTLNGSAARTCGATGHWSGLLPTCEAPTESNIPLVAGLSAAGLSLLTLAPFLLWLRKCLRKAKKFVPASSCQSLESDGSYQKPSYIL
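Test system – human umbilical vein endothelial cells (HUVEC), E-selectin induction · Input – 3,000 HUVEC seeded per well · Buffer or medium – EGM-2, gelatin · Compound dosing – single-point compound dose · Detection – immunofluorescence imaging · Measure – percent E-selectin-positive cells · Controls – TNF-alpha high, DMSO low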
FGF22 binding = shifts melting point of recombinant human FGF22. activity (Tm shift, normalised), % at 9.99 µM. 1.5% of 340,000 active. recombinant FGF22 thermal shift, SYPRO orange fluorescence; percent of sucrose octasulfate shift, DMSO zero. Q9HCT0;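 active = mean Tm shift, scaled 0 neutral to 100 positive control, at about 1.3% or above, every replicate too, limit read from the data; inconclusive = no clear call, values can overlap the other calls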
Target sequence (Q9HCT0 whole entry, looked up): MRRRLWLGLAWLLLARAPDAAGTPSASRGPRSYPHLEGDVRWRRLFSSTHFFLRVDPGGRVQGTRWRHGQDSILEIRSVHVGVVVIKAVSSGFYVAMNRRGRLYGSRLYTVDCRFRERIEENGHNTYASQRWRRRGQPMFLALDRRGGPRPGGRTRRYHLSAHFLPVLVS
DENV2 CPE rescue = protects cells from dengue virus 2 cytopathic effect. CPE inhibition, % at 9.99 µM. 1.7% of 350,000 active. DENV2-infected cells, cytopathic effect rescue, plate reader; in the data active = CPE inhibition above about 20%, passing the limit was not always enough; inconclusive = no clear call, values can overlap the other calls; tested in BHK-21 cells
C2C12 statin = suppressors of simvastatin-induced myotoxicity in C2C12 myotubes; ATP luminescence, 48 h; scaled: DMSO 0, geranylgeraniol control 100; rescue of ATP level, % at 7.49 µM; 0.78% of 330,000 active;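 active = mean ATP rescue above about 67%, or every replicate alone reaching that limit, limit read from the data, passing the limit was not always enough; inconclusive = no clear call, values can overlap the other calls; inactive = mean under the limit and some replicate under it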;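 note: myotubes were challenged with 10 µM simvastatin during compound exposure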
XiGFP reactiv = X-chromosome reactivation activator | 0.055% of 360,000 active | XiGFP mouse fibroblasts, % GFP-positive cells imaging, 3 d; cells co-treated with 5-aza-dC sensitizer; scaled so ellipticine positive control = 100% | activation, % at 7.58 µM;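 active = mean normalized replicate activation at least 10% and every replicate at or above 10%; inconclusive = only one of the two criteria met; inactive = mean below 10% and not all replicates reach 10%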
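System: 68-5-11 XiGFP fibroblast line | Buffer or medium: DMEM containing 5-aza-dC | Compound: Single point | Times: Compounds 3 days, fix/stain 15 min at room temperature | Benchmarks: Positive control ellipticine, 6 µM final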
Each line names hits and unclear results; the compound was inactive in the other large screens; ! = not confirmed by another sample. A selection: hits, their analogues and other compounds. The true share with any hit is near 3.3%.

COc1ccc(-c2ccc([C@H]3[C@H](CO)N4CCCCN(C(=O)NC(C)C)C[C@@H]34)cc2)cc1	DENV2 CPE rescue 40
COCC(=O)N1C[C@H](C)[C@@H](OC)CN(C)C(=O)c2cc(NS(C)(=O)=O)ccc2OC[C@H]1C	none (no result: PglD inh, E-selectin induc, FGF22 binding, DENV2 CPE rescue, C2C12 statin)
COc1cc(/C(C)=N\NC(=O)CSc2nc3ccccc3n2C)ccc1O	none
CCN1CCc2c(sc(NC(=O)CN3C(=O)c4ccccc4C3=O)c2C(N)=O)C1	none (no result: E-selectin induc)
CO[C@H]1CN(C)C(=O)c2cc(NC(=O)Nc3ccccc3Cl)ccc2OC[C@@H](C)NC[C@H]1C	DENV2 CPE rescue 20
Cc1ccc(-c2cnc3c(c2)C(=O)N([C@@H](C)CO)C[C@H](C)[C@@H](CN(C)C(=O)c2cccnc2)O3)cc1	none
Cc1nn(C)cc1NC(=O)C[C@H]1CC[C@@H]2[C@H](COc3ccc(NC(=O)C4CCOCC4)cc3C(=O)N2C)O1	none
COc1ccc([C@@H]2[C@@H]3C(=O)N(C(C)(C)C)C(=O)[C@@H]3[C@]3(Cc4ccccc4)C(=O)N(c4ccc(OC)cc4)C(=O)N23)cc1	DENV2 CPE rescue inconclusive
CC(=O)n1cc([C@H]2C=C(C(=O)Nc3ccccc3)O[C@@H](OCc3ccc(CO)cc3)C2)c2ccccc21	none (no result: E-selectin induc, FGF22 binding, DENV2 CPE rescue, XiGFP reactiv)
O=C(Nc1cc(S(=O)(=O)N2CCCCC2)ccc1O)c1ccccc1NS(=O)(=O)c1ccc(F)cc1	FGF22 binding 1.4! (no result: C2C12 statin)
C[C@@H]1CCCCO[C@H](CN(C)C(=O)Nc2ccccc2)[C@@H](C)CN([C@H](C)CO)C(=O)c2cc(NS(=O)(=O)c3cn(C)cn3)ccc2O1	DENV2 CPE rescue 44.6!
O=[S@]1Oc2ccccc2-c2ccccc21	DENV2 CPE rescue 67.5 (no result: E-selectin induc, C2C12 statin)
CCC(=O)N1CCc2cc(Br)cc(S(=O)(=O)NCCN3CCCC3)c21	DENV2 CPE rescue inconclusive (no result: E-selectin induc)
COc1cc(C(=O)NCCc2ccc3c(c2)OCO3)cc(OC)c1OC	FGF22 binding 44
COc1cccc(NC(=O)N[C@H]2C=C[C@H](CC(=O)N3CCN(C)CC3)O[C@H]2CO)c1	none (no result: PglD inh, FGF22 binding, C2C12 statin)
C[C@@H]1CN([C@@H](C)CO)C(=O)Cc2cc(NC(=O)Cn3cnnn3)ccc2O[C@@H]1CN(C)S(=O)(=O)c1ccccc1	none (no result: PglD inh, FGF22 binding, DENV2 CPE rescue, C2C12 statin)
C[C@@H]1CN([C@@H](C)CO)C(=O)c2cccc(NC(=O)Nc3ccc(F)cc3)c2O[C@H]1CN(C)S(=O)(=O)c1cccs1	none
Cc1ccc(NC(=O)CN2CCC(NC(=O)c3cccc(F)c3)CC2)cc1C	DENV2 CPE rescue 34.2 (no result: E-selectin induc)
COc1cc2c(c3c1c(=O)c1ccccc1n3C)C=CC(C)(C)O2	none (no result: PglD inh, E-selectin induc, C2C12 statin, XiGFP reactiv)
C[C@@H]1CN([C@H](C)CO)C(=O)c2cccc(N(C)C)c2O[C@H]1CN(C)Cc1ccncc1	DENV2 CPE rescue 20
OCCCNC(=S)Nc1ccc(Oc2ccccc2)cc1	FGF22 binding 43.5 (no result: E-selectin induc)
C[C@H](CO)N1C[C@H](C)[C@H](CN(C)Cc2ccc(-c3ccccc3)cc2)Oc2ccc(NC(=O)CCCCCC(=O)Nc3ccccc3N)cc2CC1=O	none (no result: E-selectin induc)
COc1ccc2c3c(n(C)c2c1)[C@H](CO)NCC31CN(C(=O)c2ccc(F)cc2)C1	DENV2 CPE rescue 69.2 (no result: PglD inh, C2C12 statin)
CN(C)CCCNC(=O)C[C@@H]1CC[C@H]2[C@@H](COC[C@@H](O)CN2CC2CCCCC2)O1	none (no result: PglD inh, FGF22 binding, C2C12 statin)
CCC(=O)N1CC2(C1)[C@@H](c1ccccc1)[C@H](CO)N2C(=O)NC(C)C	none (no result: PglD inh, FGF22 binding, C2C12 statin)
CC(C)(C)NCC(O)COc1ccc(Br)cc1 (stereo not given)	FGF22 binding 44 (no result: E-selectin induc, DENV2 CPE rescue, C2C12 statin)
COc1ccc(N(C(=O)c2ccco2)S(=O)(=O)c2cc(OC)ccc2OC)cc1	C2C12 statin 104 (no result: E-selectin induc, FGF22 binding, DENV2 CPE rescue, XiGFP reactiv)
CS(=O)(=O)Nc1ccc2c(c1)[C@H]1C[C@@H](CC(=O)NCc3ccccc3)O[C@H](CO)[C@H]1O2	none (no result: DENV2 CPE rescue)
CN(C)S(=O)(=O)c1cccc(NC(=O)CSc2nc3ccccc3[nH]2)c1	none (no result: PglD inh, E-selectin induc)
O=C(C[C@@H]1CC[C@H]2[C@@H](COC[C@@H](O)CN2C(=O)c2cccnc2)O1)NCc1ccc(-c2ccccc2)cc1	DENV2 CPE rescue 27
CC(=O)N(C)C[C@@H]1Oc2ccc(NS(C)(=O)=O)cc2C(=O)N(C)C[C@H]1C	none (no result: PglD inh, E-selectin induc, FGF22 binding, DENV2 CPE rescue, C2C12 statin)
CC(C)(C)OC(=O)C[C@H]1C/C=C\C[C@@H](CC(=O)NCCO)C(=O)N2CCC[C@H]2COC1=O	none
COC(=O)c1cc(NC(=O)c2cccs2)ccc1N1CCOCC1	FGF22 binding 43.3, DENV2 CPE rescue inconclusive (no result: PglD inh, C2C12 statin)
CCCNC(=O)c1cc2c(c(-c3cccc(-c4ccncc4)c3)n1)[C@H](CCO)N(S(=O)(=O)CC)C2	none (no result: PglD inh, FGF22 binding, C2C12 statin)
O=c1c2cc(Cl)ccc2nc(-c2ccc(Cl)c(Cl)c2)n1O	none (no result: E-selectin induc)
C[C@@H]1CN([C@H](C)CO)C(=O)Cc2cc(NS(=O)(=O)c3ccc(Cl)cc3)ccc2O[C@H]1CN(C)Cc1ccc(C(=O)O)cc1	none (no result: PglD inh)
C[C@@H]1CCCCO[C@H](CN(C)C(=O)NC2CCCCC2)[C@H](C)CN([C@@H](C)CO)C(=O)c2cc(NS(=O)(=O)c3cccs3)ccc2O1	C2C12 statin 91.5
COc1cccc(-c2ccc(CC[C@H]3O[C@H]4CC[C@H](CO)O[C@H]4C[C@@H]3NS(C)(=O)=O)cc2)c1	DENV2 CPE rescue inconclusive (no result: PglD inh, E-selectin induc, C2C12 statin, XiGFP reactiv)
C[C@@H]1CN([C@H](C)CO)C(=O)Cc2cc(NS(=O)(=O)c3cn(C)cn3)ccc2O[C@@H]1CN(C)CC1CCCCC1	DENV2 CPE rescue 34
C=C(C)COC(=O)c1ccccc1C(=O)OCC1(C)CO1 (stereo not given)	C2C12 statin 98
Cn1c(CN2CCCC2)c(C#N)c2ccccc21	FGF22 binding 43 (no result: PglD inh, E-selectin induc, C2C12 statin)
Cc1ccc(S(=O)(=O)Nc2c(C)nn(C)c2C)cc1C	none
O=C1NC(=S)SC1=Cc1ccc(Cl)cc1	DENV2 CPE rescue 22 (no result: E-selectin induc)
CN1CCN(CCCOc2ccc(-c3ccccc3)cc2)CC1	none (no result: E-selectin induc)
C=CCN1Cc2ccccc2C[C@@]2(COC(c3ccc(OCCCO)cc3)=N2)C1=O	DENV2 CPE rescue 24 (no result: E-selectin induc, C2C12 statin, XiGFP reactiv)
O=C(O)C1=C[C@@H](C2CCCCC2)C[C@@H](OCc2ccc(CO)cc2)O1	DENV2 CPE rescue inconclusive
Cc1ccc(S(=O)(=O)Nc2ccc3c(c2)C(=O)N([C@@H](C)CO)C[C@H](C)[C@@H](CN(C)S(=O)(=O)c2ccc(Cl)cc2)OCCCC[C@@H](C)O3)cc1	FGF22 binding 27.9 (no result: C2C12 statin)
CCCC(=O)Nc1ccc2c(c1)OC[C@@H](C)NC[C@@H](C)[C@@H](OC)CN(C)C2=O	none
CCCCCC1(C)NC(=S)N(c2ccccc2)N1 (stereo not given)	FGF22 binding 44 (no result: PglD inh, E-selectin induc, C2C12 statin)
C[C@@H]1CCCCO[C@H](CN(C)C(=O)Cc2ccccc2)[C@H](C)CN([C@H](C)CO)C(=O)c2cc(NS(C)(=O)=O)ccc2O1	none
C[C@@H]1CN([C@H](C)CO)C(=O)c2cc(NC(=O)Nc3ccc(C(F)(F)F)cc3)ccc2O[C@@H]1CN(C)Cc1ccncc1	DENV2 CPE rescue 57 (no result: E-selectin induc)
O=C(CN1CCN(S(=O)(=O)c2ccccc2F)CC1)NC1CCCC1	DENV2 CPE rescue 21.6 (no result: PglD inh, C2C12 statin)
